Calls of active or inactive are those of the source. The calls are words filed in the database; no cut-off is given here.

For experiment [1], the target named is T1, DNA topoisomerase (Bos taurus) (UniProt A0JN73).
T1 sequence (whole entry): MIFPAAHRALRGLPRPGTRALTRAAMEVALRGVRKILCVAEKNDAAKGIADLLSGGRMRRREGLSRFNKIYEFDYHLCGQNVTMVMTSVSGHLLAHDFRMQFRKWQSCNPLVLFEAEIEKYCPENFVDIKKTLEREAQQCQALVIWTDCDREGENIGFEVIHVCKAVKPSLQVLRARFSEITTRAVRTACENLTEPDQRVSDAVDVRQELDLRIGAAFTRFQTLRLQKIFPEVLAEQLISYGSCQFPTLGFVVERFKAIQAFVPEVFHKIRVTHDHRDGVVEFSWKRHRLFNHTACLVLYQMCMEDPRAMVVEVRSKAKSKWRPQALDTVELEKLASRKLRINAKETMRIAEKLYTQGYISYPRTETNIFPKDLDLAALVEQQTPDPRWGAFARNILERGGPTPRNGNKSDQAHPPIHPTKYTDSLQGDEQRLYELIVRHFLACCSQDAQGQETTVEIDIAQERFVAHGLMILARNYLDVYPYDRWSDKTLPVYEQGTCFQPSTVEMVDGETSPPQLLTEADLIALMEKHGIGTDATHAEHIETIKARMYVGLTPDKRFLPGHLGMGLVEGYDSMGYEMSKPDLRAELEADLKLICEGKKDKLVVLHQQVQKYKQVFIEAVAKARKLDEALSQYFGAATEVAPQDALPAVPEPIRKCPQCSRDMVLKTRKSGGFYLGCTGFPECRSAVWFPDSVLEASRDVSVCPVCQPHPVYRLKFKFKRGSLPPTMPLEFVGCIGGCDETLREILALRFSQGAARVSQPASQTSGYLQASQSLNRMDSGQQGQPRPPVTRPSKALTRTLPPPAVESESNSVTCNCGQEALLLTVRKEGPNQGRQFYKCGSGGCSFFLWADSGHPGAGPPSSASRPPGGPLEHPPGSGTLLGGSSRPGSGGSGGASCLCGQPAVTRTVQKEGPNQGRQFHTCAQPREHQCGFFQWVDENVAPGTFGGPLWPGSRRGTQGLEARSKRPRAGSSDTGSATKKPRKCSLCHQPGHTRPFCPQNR
Kind of experiment: Induction of calf thymus Topo 1-pBR322 DNA cleavage complex formation assessed as nicked DNA formation after 30 mins by agarose gel electrophoresis. An outline of the steps: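 Calf thymus Topo I (10 units) with 0.1 µg supercoiled pBR322 and 0.5–50 µM compound in Topo I buffer (pH 7.5) for […]. Complexes trapped with SDS then NaEDTA, followed by proteinase K for 30 min at 45 °C. Samples run on 1% agarose gel containing 0.5 µg/mL ethidium bromide. Nicked DNA quantified by optical density.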

The subject of the next experiment is K562. Put plainly: Cytotoxicity against human K562 cells after 48 hrs by MTT assay. The format is functional, cell-based. The conditions noted are these: K562, 48 h. An outline of the steps:
(§1)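 Cells seeded 1 × 10^4 per well and incubated overnight, then given compound at 0–50 µM for 48 h. MTT added (20 µL of 5 mg/mL stock) for 4 h at 37 °C; formazan dissolved in DMSO, absorbance read at 570 nm. Triplicates; IC50 from mean OD versus concentration curves.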
For orientation: Tetrazolium assays rely on reduction of a dye to a coloured formazan, in cell work by metabolically active cells.

Experiment [2] in a line: Cytotoxicity against human HL60 cells after 48 hrs by MTT assay. It counts as functional, cell-based. The conditions noted are these: HL-60, 48 h. An outline of the steps: as §1
Experiment [3] concerns the target T2, DNA topoisomerase 1 (Homo sapiens) (UniProt P11387).
T2 sequence (whole entry): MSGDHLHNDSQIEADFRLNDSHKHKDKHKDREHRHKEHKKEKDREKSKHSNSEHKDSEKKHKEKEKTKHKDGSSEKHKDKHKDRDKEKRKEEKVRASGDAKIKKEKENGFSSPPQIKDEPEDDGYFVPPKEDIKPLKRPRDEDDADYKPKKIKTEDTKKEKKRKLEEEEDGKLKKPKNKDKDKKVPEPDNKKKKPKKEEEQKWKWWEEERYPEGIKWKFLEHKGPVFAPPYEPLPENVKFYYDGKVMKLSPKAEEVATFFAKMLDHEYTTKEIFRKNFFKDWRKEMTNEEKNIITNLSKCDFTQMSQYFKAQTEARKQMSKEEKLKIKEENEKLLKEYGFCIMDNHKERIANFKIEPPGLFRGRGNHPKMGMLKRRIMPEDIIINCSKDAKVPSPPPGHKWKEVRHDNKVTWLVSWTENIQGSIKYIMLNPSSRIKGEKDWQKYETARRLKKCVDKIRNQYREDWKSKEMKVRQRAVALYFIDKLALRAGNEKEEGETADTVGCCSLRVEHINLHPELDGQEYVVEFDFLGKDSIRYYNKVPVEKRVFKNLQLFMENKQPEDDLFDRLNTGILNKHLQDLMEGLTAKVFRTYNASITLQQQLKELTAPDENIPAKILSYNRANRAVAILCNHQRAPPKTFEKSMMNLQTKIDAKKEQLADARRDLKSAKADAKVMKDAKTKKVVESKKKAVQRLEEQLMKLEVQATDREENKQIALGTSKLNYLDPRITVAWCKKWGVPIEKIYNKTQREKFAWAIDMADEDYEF
Kind of experiment: Induction of Topo 1-DNA cleavage complex formation in human HL60 cells after 1 hr by ICE assay. It counts as cell-based. As to conditions: HL-60. An outline of the steps:
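Mid-log phase HL-60 cells exposed to 2, 5 or 10 µM compound (DMSO vehicle 1.0% v/v) for 1 h, then lysed in DNAzol. DNA was ethanol-precipitated, redissolved and quantified. 2 µg DNA in 25 mM NaH2PO4 pH 6.5 was blotted onto nitrocellulose. Covalent Topo I was probed with rabbit anti-human Topo I (1:1000) and HRP secondary (1:3000), read by chemiluminescence.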

Another experiment concerns HeLa. Kind of experiment: Cytotoxicity against human HeLa cells after 48 hrs by MTT assay. The format is functional, cell-based. The gist of the method: as §1
Another experiment concerns A549. Kind of experiment: Cytotoxicity against human A549 cells after 48 hrs by MTT assay. The format is functional, cell-based. As to conditions: A549, 48 h. The gist of the method: as §1
The test system of another experiment is Calf thymus DNA. Put plainly: Binding affinity to calf thymus DNA at 15 uM after 5 mins by UV-vis spectrometry. The format is nucleic-acid assay. The conditions noted are these: Bos taurus. An outline of the steps: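 Compound at 15 µM in DPBS pH 7.4 with 1% DMSO, titrated with CT-DNA (0–24 µM, quantified at 260 nm, ε 13,200 M(bp)-1 cm-1). Equilibrated 5 min at room temperature; absorption spectra recorded 400–600 nm; Kapp derived from titration.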

Experiment [4] deals with T1, DNA topoisomerase (Bos taurus). Put plainly: Induction of calf thymus Topo 1-pBR322 DNA cleavage complex formation assessed as nicked DNA formation at 0.5 to 10 uM after 30 mins by optical density analysis. An outline of the steps: (§2)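 Calf thymus Topo I (10 units) with 0.1 µg supercoiled pBR322 and compound (0.5–50 µM) in Topo I buffer pH 7.5, 6 min at 37 °C. Complexes trapped with SDS then NaEDTA, proteinase K 30 min at 45 °C, heated 70 °C for 2 min, 1% agarose gel with ethidium bromide. Nicked DNA quantified by optical density.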

The target is the same in experiment [5]. Put plainly: Induction of calf thymus Topo 1-pBR322 DNA cleavage complex formation assessed as nicked DNA formation at 25 to 50 uM after 30 mins by optical density analysis relative to control. An outline of the steps:
as §2

In experiment [6] the target is DNA topoisomerase 2-alpha (Homo sapiens) (UniProt P11388). Put plainly: Induction of human Topo 2-pBR322 DNA cleavage complex formation assessed as linear DNA formation at 10 to 50 uM by agarose gel electrophoresis.
Experiment [7] has the same target. Put plainly: Inhibition of human Topo 2-mediated relaxation of supercoiled pBR322 plasmid at 25 to 50 uM after 30 mins by agarose gel electrophoresis.
Experiment [8] concerns the target T1, DNA topoisomerase (Bos taurus). Kind of experiment: Induction of calf thymus Topo 1-pBR322 DNA cleavage complex formation assessed as nicked DNA formation at 10 uM after 30 mins by optical density analysis relative to control. An outline of the steps: as §2
Experiment [9] addresses T2, DNA topoisomerase 1 (Homo sapiens). Put plainly: Inhibition of Topo 1 (unknown origin)-mediated relaxation of supercoiled pBR322 plasmid at 25 uM after 30 mins by agarose gel electrophoresis. An outline of the steps:
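Topo I with supercoiled pBR322 and compound, 30 min at 37 °C. Stopped with SDS/bromophenol blue/glycerol dye; run on 1% agarose gel in TAE for 1 h and stained with Gel Red.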

Experiment [10] concerns Nucleic Acid. Kind of experiment: Binding affinity to Escherichia coli pBR322 DNA assessed as DNA intercalation activity compound preincubated at 5 to 100 uM for 10 mins before enzyme addition by DNA unwinding assay in presence of topoisomerase 1. The format is nucleic-acid assay.
For experiment [11], the system named is Nucleic Acid. Put plainly: Binding affinity to Escherichia coli pBR322 DNA assessed as DNA intercalation activity compound preincubated for 10 mins before enzyme addition by DNA unwinding assay in presence of topoisomerase 1. It counts as nucleic-acid assay.
Experiment [12] has as its target DNA topoisomerase 2-alpha (Homo sapiens) (UniProt P11388). Kind of experiment: Inhibition of human Topo 2-mediated relaxation of supercoiled pBR322 plasmid at 25 uM after 30 mins by agarose gel electrophoresis.
Experiment [13] shares this target. Kind of experiment: Inhibition of human Topo 2 ATPase domain expressed in yeast BCY123 strain at 25 uM after 1 hr by nonisotopic malachite green assay. The gist of the method: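 Human Topo II ATPase domain overexpressed in yeast BCY123 and purified. Assay buffer: 100 mM Tris-HCl pH 7.4, 20 mM KCl, 6 mM MgCl2. Reaction of 25 µL with compound, started with 1 mM ATP, 1 h at 37 °C. Phosphate detected with malachite green at OD620. No-enzyme background set as 100% inhibition and enzyme-only as 0%.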

Experiment [14] has the same target. Put plainly: Competitive inhibition of human Topo 2 ATPase domain expressed in yeast BCY123 strain after 1 hr by Lineweaver-Burk plot method. An outline of the steps: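 Human Topo II ATPase domain expressed in yeast BCY123 and purified. Assay buffer: 100 mM Tris-HCl pH 7.4, 20 mM KCl, 6 mM MgCl2. ATP at 250, 500, 800, 1,000 and 2000 µM at each fixed compound level (0, 5, 25, 50, 100 µM), 1 h at 37 °C. Phosphate read by malachite green at 620 nm.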

Chain of DNA topoisomerase 2-alpha (Homo sapiens) (P11388 whole entry, the tested form may be a part): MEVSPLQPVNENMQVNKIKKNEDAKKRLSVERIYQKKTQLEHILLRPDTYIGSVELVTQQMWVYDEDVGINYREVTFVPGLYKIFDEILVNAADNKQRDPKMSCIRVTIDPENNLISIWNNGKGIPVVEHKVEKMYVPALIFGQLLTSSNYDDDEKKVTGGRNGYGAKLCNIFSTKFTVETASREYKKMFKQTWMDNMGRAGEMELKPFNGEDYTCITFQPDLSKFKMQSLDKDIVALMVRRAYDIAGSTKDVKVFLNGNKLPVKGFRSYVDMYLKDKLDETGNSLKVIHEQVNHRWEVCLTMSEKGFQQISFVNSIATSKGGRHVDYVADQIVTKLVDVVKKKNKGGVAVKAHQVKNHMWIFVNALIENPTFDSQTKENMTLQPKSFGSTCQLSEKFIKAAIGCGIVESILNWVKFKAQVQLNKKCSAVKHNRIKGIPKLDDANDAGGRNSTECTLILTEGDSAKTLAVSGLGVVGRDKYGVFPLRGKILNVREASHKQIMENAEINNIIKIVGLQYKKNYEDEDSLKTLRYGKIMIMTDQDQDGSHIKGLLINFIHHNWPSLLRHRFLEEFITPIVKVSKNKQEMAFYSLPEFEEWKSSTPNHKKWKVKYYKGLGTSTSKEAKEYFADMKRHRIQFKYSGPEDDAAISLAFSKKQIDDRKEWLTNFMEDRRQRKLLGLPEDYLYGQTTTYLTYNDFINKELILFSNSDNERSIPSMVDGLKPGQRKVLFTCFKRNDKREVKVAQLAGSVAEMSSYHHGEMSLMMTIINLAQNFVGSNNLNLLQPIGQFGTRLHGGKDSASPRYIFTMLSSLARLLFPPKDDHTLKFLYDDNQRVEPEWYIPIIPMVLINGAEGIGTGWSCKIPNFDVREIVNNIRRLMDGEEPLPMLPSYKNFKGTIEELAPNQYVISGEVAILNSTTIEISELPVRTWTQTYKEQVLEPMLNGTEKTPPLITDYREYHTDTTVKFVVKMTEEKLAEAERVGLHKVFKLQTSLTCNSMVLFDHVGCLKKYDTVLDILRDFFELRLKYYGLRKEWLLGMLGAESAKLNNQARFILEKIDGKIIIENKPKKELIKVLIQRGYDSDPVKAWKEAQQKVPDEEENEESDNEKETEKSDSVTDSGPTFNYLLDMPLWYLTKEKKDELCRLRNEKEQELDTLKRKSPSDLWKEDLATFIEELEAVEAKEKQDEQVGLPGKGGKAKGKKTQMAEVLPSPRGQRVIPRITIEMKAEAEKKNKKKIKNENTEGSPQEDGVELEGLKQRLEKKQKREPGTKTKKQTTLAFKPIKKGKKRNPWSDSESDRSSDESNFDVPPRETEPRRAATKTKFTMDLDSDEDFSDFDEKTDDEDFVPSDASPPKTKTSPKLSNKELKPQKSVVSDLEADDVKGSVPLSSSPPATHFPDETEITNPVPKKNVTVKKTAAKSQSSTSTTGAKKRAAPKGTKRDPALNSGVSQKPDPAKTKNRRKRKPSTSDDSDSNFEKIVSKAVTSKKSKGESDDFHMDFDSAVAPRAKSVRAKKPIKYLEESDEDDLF

As for `CC[C@@]1(O)C(=O)OCc2c1cc1n(c2=O)Cc2cc3ccccc3nc2-1` [CAMPTOTHECIN], the Activity result in experiment [1] and in experiment [3] was “Dose-dependent effect” each time. Besides, the IC50 in the experiment with K562 was 5.37 µM; in experiment [2] it was 0.07 µM; with HeLa it was 11.6 µM; in the experiment on A549, 26.4 µM.
In the experiment on Calf thymus DNA, `CN(C)CCCCn1c2cc(=O)c3ccccc3c-2nc2ccccc21` showed a Kapp of 4.83 ×10⁵ /M. Further, the IC50 was found to be 4.73 µM in the experiment with K562, 0.38 µM in experiment [2], 21.4 µM with HeLa and 16.3 µM in the experiment with A549. In addition, the Activity result in experiment [3] and in [4] was “Dose-dependent effect” in each case. The outcome (in [5]; with Nucleic Acid [10]) was Active. Besides, the outcome in experiment [6] was inactive. Further, in experiment [7], the “Topo 2 inhibition (active/not active)” value was “Active”. In addition, in experiment [8], the fold change (FC) stood at 2.5. In addition, the “Topo I relaxation inhibition (active/not active)” value in [9] was “Active”.
As to `CC[n+]1c(-c2ccccc2)c2cc(N)ccc2c2ccc(N)cc21`, the Activity result with Nucleic Acid [11] is “Dose-dependent effect”.
On to `COc1ccc2c3nc4ccc(OC)cc4n(CCCN(C)C)c-3cc(=O)c2c1`, for which the IC50 in the experiment with K562 is 8.73 µM; in experiment [2], 0.09 µM; in the experiment with HeLa, 18.2 µM; in the experiment on A549, 26.4 µM. Further, the “Topo 2 inhibition (active/not active)” value in experiment [12] was “Active”. The figures for the inhibition in [13] and in [14] were 78% and “Dose-dependent effect”, respectively.

Broadly, the IC50 is the concentration at which inhibition is half-maximal. Read a high IC50 as a need for much substance. Usually inhibition stands for the drop in the measured response relative to a control, in per cent.
